{"source": "ChEMBL document CHEMBL1123963", "about": "“Conformational preference for the binding of biaryl substrates and inhibitors to the active site of phenylethanolamine N-methyltransferase” (J Med Chem, 1988)", "key": {"[1]": {"test": "Activity of the substrate is measured as the ratio of 100*Vmax/Km", "how_it_was_run": "(§1)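 Bovine adrenal PNMT, purified through the isoelectric precipitation step, was used. The radiochemical assay contained phosphate buffer (pH 8.0), unlabeled AdoMet, [methyl-3H]AdoMet and enzyme, incubated 30 min at 37 °C. It was stopped with borate buffer (pH 10) and extracted into toluene-isoamyl alcohol (7:3). Km and Vmax came from at least five concentrations of the variable substrate; compounds were tested as hydrochloride salts.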"}, "[2]": {"molecular_target": "T1, Phenylethanolamine N-methyltransferase (Bos taurus, UniProt P10938)", "T1 sequence (P10938 whole entry)": "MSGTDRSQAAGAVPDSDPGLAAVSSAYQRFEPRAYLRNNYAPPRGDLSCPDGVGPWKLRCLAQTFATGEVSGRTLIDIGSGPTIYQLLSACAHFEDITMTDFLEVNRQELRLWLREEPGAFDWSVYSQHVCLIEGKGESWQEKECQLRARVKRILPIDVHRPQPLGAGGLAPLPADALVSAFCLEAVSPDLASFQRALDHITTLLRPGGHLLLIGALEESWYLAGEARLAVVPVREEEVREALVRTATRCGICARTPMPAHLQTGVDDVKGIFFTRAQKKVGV", "test": "In vitro inhibition of compound towards phenylethanolamine N-methyltransferase(PNMT) isolated from bovine adrenal glands", "how_it_was_run": "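Inhibition was measured on bovine adrenal PNMT partially purified through the isoelectric precipitation step. The radiochemical assay used phosphate buffer (pH 8.0) with unlabeled and [methyl-3H]AdoMet, 30 min at 37 °C. It was quenched with pH 10 borate buffer and extracted into toluene-isoamyl alcohol (7:3). Ki came from at least three inhibitor concentrations with phenylethanolamine as the variable substrate; compounds were tested as hydrochloride salts.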"}, "[3]": {"substrate": "NCC(O)c1ccc2c(c1)Cc1ccccc1-2", "test": "(§2) In vitro enzyme kinetics (PNMT) of the compound expressed as Michaelis constant isolated from bovine adrenal glands", "how_it_was_run": "as §1"}, "[4]": {"substrate": "NC[C@@H](O)c1ccccc1", "test": "as §2", "how_it_was_run": "as §1"}, "[5]": {"substrate": "NCC(O)c1cccc2c1Cc1ccccc1-2", "test": "as §2", "how_it_was_run": "as §1"}, "[6]": {"substrate": "NCC(O)c1ccc(-c2ccccc2)cc1", "test": "as §2", "how_it_was_run": "as §1"}, "[7]": {"substrate": "NCC(O)c1ccc2c(c1)Cc1ccccc1-2", "test": "(§3) In vitro enzyme kinetics (PNMT)of the compound expressed as turnover rate isolated from bovine adrenal glands", "how_it_was_run": "as §1"}, "[8]": {"substrate": "NC[C@@H](O)c1ccccc1", "test": "as §3", "how_it_was_run": "as §1"}, "[9]": {"substrate": "NCC(O)c1cccc(-c2ccccc2)c1", "test": "as §3", "how_it_was_run": "as §1"}, "[10]": {"substrate": "NCC(O)c1cccc2c1Cc1ccccc1-2", "test": "as §3", "how_it_was_run": "as §1"}, "[11]": {"substrate": "NCC(O)c1ccc(-c2ccccc2)cc1", "test": "as §3", "how_it_was_run": "as §1"}}, "data": [{"molecule": "NCC(O)c1cccc(-c2ccccc2)c1", "note": "(stereo unspecified)", "values": [{"measurement": "Ratio", "setting": "[1]", "value": 0.07}]}, {"molecule": "NC[C@@H](O)c1ccccc1", "values": [{"measurement": "Ratio", "setting": "[1]", "value": 3.1}]}, {"molecule": "CC(N)c1ccc2c(c1)Cc1ccccc1-2", "note": "(stereo unspecified)", "values": [{"measurement": "Ki", "setting": "[2]", "value": 185, "unit": "µM"}]}, {"molecule": "NCC(O)c1cccc2c1Cc1ccccc1-2", "note": "(stereo unspecified)", "values": [{"measurement": "Ratio", "setting": "[1]", "value": 0.015}]}, {"molecule": "NCC(O)c1ccc(-c2ccccc2)cc1", "note": "(stereo unspecified)", "values": [{"measurement": "Ratio", "setting": "[1]", "value": 5.2}]}, {"molecule": "NCC(O)c1ccc2c(c1)Cc1ccccc1-2", "note": "(stereo unspecified)", "values": [{"measurement": "Ratio", "setting": "[1]", "value": 6.7}]}, {"molecule": "CC(N)c1cccc2c1Cc1ccccc1-2", "note": "(stereo unspecified)", "values": [{"measurement": "Ki", "setting": "[2]", "value": 4.14, "unit": "µM"}]}, {"molecule": "Phenylethanolamine N-methyltransferase (Bos taurus), P10938 (protein) MSGTDRSQAAGAVPDSDPGLAAVSSAYQRFEPRAYLRNNYAPPRGDLSCPDGVGPWKLRCLAQTFATGEVSGRTLIDIGSGPTIYQLLSACAHFEDITMTDFLEVNRQELRLWLREEPGAFDWSVYSQHVCLIEGKGESWQEKECQLRARVKRILPIDVHRPQPLGAGGLAPLPADALVSAFCLEAVSPDLASFQRALDHITTLLRPGGHLLLIGALEESWYLAGEARLAVVPVREEEVREALVRTATRCGICARTPMPAHLQTGVDDVKGIFFTRAQKKVGV", "values": [{"measurement": "Km", "setting": "[3]", "value": 26.3, "unit": "µM"}, {"measurement": "Km", "setting": "[4]", "value": 70, "unit": "µM"}, {"measurement": "Km", "setting": "[5]", "value": 297, "unit": "µM"}, {"measurement": "Km", "setting": "[6]", "value": 82, "unit": "µM"}, {"measurement": "Vmax (nM min-1 (mg of protein)-1)", "setting": "[7]", "value": 1.76}, {"measurement": "Vmax (nM min-1 (mg of protein)-1)", "setting": "[8]", "value": 2.2}, {"measurement": "Vmax (nM min-1 (mg of protein)-1)", "setting": "[9]", "value": 0.46}, {"measurement": "Vmax (nM min-1 (mg of protein)-1)", "setting": "[10]", "value": 0.046}, {"measurement": "Vmax (nM min-1 (mg of protein)-1)", "setting": "[11]", "value": 4.3}]}]}
